Among the data in ChEMBL document CHEMBL5360579, “Exploring the anticancer activity and the mechanism of action of pyrrolomycins F obtained by microwave-assisted total synthesis” (Eur J Med Chem, 2023) are IC50, selectivity ratio and Activity values, retold here.

For data set [1], the system named is HCT-116. In words: Cytotoxicity against human HCT-116 cells assessed as inhibition of cell proliferation incubated for 48 hrs by MTT assay. The class given is functional, cell-based. The note with it: HCT-116, 48 h. In short, it runs like this: (§1)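 Cells kept in DMEM with 10% heat-inactivated FBS, penicillin/streptomycin, 37 °C, 5% CO2. Plated at 5×10^3 cells/well and left 24 h, then exposed 48 h to 80, 20, 5, 1.25, 0.31 and 0.078 µM (diluted from 5 mM DMSO stocks). MTT added for 2 h at 37 °C, formazan dissolved in DMSO, A570 read. Blank subtracted, viability taken relative to untreated cells. IC50 from a sigmoidal fit of % inhibition vs log concentration. Three experiments, each in triplicate.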
For orientation: Tetrazolium dyes change colour on reduction, which living cells bring about.

Data set [2] has as its system MCF7. In words: Cytotoxicity against human MCF7 cells assessed as inhibition of cell proliferation incubated for 48 hrs by MTT assay. The class given is functional, cell-based. The note with it: MCF7, 48 h. In short, it runs like this:
as §1

The nature of data set [3]: Cytotoxicity against hTERT-RPE1 cells assessed as inhibition of cell proliferation incubated for 48 hrs by MTT assay. It counts as toxicity, cell-based, TERT-RPE1. The settings on record: human. The method, boiled down:
as §1

Data set [4] in a line: Selectivity index, ratio of IC50 for hTERT-RPE1 cells to IC50 for human HCT-116 cells. It counts as toxicity. The note with it: hTERT-RPE1 cells versus HCT-116 cells, read-out: Ratio IC50. The method, boiled down:
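Ratio of the hTERT-RPE-1 MTT IC50 to the IC50 in HCT116 or MCF-7. Each IC50 comes from a 48 h MTT assay (0.078–80 µM, sigmoidal fit), three experiments in triplicate.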

The test system of data set [5] is MCF7. In words: Induction of morphological changes in human MCF7 cells assessed as reduction in cell clumps at 1 uM incubated for 48 hrs by inverted phase-contrast microscopic analysis. It counts as functional, cell-based.
Data set [6] deals with HCT-116. Briefly: Induction of morphological changes in human HCT-116 cells assessed as appearance of flattened cells at 0.5 uM incubated for 48 hrs by inverted phase-contrast microscopic analysis. It counts as functional, cell-based.
Data set [7] concerns MCF7. In words: Induction of morphological changes in human MCF7 cells assessed as appearance of filamentous protrusions at 1 uM incubated for 48 hrs by inverted phase-contrast microscopic analysis. It counts as functional, cell-based.
Data set [8] relates to MCF7. Briefly: Induction of morphological changes in human MCF7 cells assessed as development of long elongations from filamentous protrusions resembling filopodia at 1 uM incubated for 48 hrs by inverted phase-contrast microscopic analysis. The class given is functional, cell-based.
Data set [9] has as its system HCT-116. In words: Induction of morphological changes in human HCT-116 cells assessed as increase in number of prominent vacuoles at 0.5 uM incubated for 48 hrs by inverted phase-contrast microscopic analysis. The class given is functional, cell-based.
Data set [10] relates to HCT-116. Briefly: Induction of morphological changes in human HCT-116 cells assessed as neuronal sprouting at 0.5 uM incubated for 48 hrs by scanning electron microscopic analysis. The class given is functional, cell-based. In short, it runs like this: (§2)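 HCT116 on coverslips, treated 48 h at 0.5 µM. Coverslips rinsed in PBS pH 7.4, fixed in 4% glutaraldehyde for 30 min at 4 °C, then imaged by scanning electron microscopy at 5000X and 20000X.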

Data set [11] has as its system HCT-116. Briefly: Induction of morphological changes in human HCT-116 cells assessed as tunneling nanotubes formation at 0.5 uM incubated for 48 hrs by scanning electron microscopic analysis. It counts as functional, cell-based. In short, it runs like this:
as §2

Data set [12] has as its system HCT-116. In words: Induction of apoptosis in human HCT-116 cells assessed as nuclear fragmentation at 0.5 uM incubated for 48 hrs by Hoechst 33342 staining based analysis. It counts as functional, cell-based. The method, boiled down:
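HCT116 on coverslips at 5×10^4 cells/well, treated 48 h at 0.5 µM after 24 h attachment. PBS-washed, stained 10 min with Hoechst 33342 (final 1 µg/ml). Nuclei inspected at once by fluorescence microscopy at 640X for chromatin condensation and nuclear fragmentation.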

For data set [13], the system named is HCT-116. In words: Induction of autophagy in human HCT-116 cells assessed as upregulation of LC3-II expression at 0.5 uM incubated for 48 hrs by Western blot analysis. The class given is functional, cell-based. For orientation: A western blot detects proteins with antibodies after separation by electrophoresis.
The test system of data set [14] is HCT-116. In words: Induction of autophagy in human HCT-116 cells assessed as downregulation of LC3B-I expression at 0.5 uM incubated for 48 hrs by Western blot analysis. The class given is functional, cell-based.
Data set [15] relates to HCT-116. In words: Induction of autophagy in human HCT-116 cells assessed as effect on Atg-7 protein expression at 0.5 uM incubated for 48 hrs by Western blot analysis. The class given is functional, cell-based.
In data set [16] the test system is HCT-116. In words: Induction of autophagy in human HCT-116 cells assessed as effect on Beclin-1 protein expression at 0.5 uM incubated for 48 hrs by Western blot analysis. The class given is functional, cell-based.
Data set [17] deals with HCT-116. In words: Upregulation of cofilin protein expression in human HCT-116 cells at 0.5 uM incubated for 48 hrs by Western blot analysis. It counts as functional, cell-based.
Data set [18] concerns HCT-116. In words: Induction of intracellular ROS generation in human HCT-116 cells at IC50 by DCFH-DA staining based analysis. The class given is functional, cell-based. The note with it: time 24-48 hrs, TDE = time-dependent effect. In short, it runs like this:
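HCT116 plated at 5×10^3 cells/well, grown overnight, then exposed 24 h or 48 h at the IC50 concentration. Loaded with 10 µM DCFH-DA for 30 min at 37 °C, medium swapped for PBS. Fluorescence read at ex 488/em 525 nm, normalized to cell number from a parallel MTT assay and to untreated cells. Triplicate, mean ±SD, Student's t-test.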

Data set [19] has as its system HCT-116. Briefly: Induction of cell death in human HCT-116 cells assessed as chromatin condensation at 0.5 uM incubated for 48 hrs by acridine orange and ethidium bromide staining based fluorescence microscopic analysis. The class given is functional. In short, it runs like this: (§3)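 HCT116 on coverslips (5×10^4 cells/well), 24 h attachment, then exposed 48 h to 0.5 µM. PBS-washed and stained a few minutes with a 1:1 mix of acridine orange (100 µg/mL) and ethidium bromide (100 µg/mL). Viewed at once by fluorescence microscopy at 640X, scoring green vs orange nuclei and punctate cytoplasmic staining.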

Data set [20] deals with HCT-116. Briefly: Induction of cell death in human HCT-116 cells assessed as appearance of acidic vesicular organelles by measuring bright punctate dots in cytoplasm at 0.5 uM incubated for 48 hrs by acridine orange and ethidium bromide staining based fluorescence microscopic analysis. It counts as functional. In short, it runs like this: as §3
Data set [21] concerns HCT-116. In words: Induction of autophagy in human HCT-116 cells assessed as upregulation of Atg-7 protein expression at 0.5 uM incubated for 48 hrs by Western blot analysis. The class given is functional, cell-based.
For data set [22], the system named is HCT-116. Briefly: Induction of autophagy in human HCT-116 cells assessed as upregulation of Beclin-1 protein expression at 0.5 uM incubated for 48 hrs by Western blot analysis. It counts as functional, cell-based.

Activity calls are given as the source filed them. No cut-off for these calls is given here.

Regarding `O=C(c1cc(Br)ccc1O)c1[nH]c(Cl)c(Br)c1Br`, the IC50 came out at 0.41 µM in the data set with HCT-116 [1] and 0.65 µM with MCF7 [2]. The IC50 at 48 h in data set [3] is 61.5 µM. In data set [4], the selectivity ratio was around 100. Also, the outcome in the data set on MCF7 [5], in the data set with HCT-116 [6], in the data set with MCF7 [7], with MCF7 [8], with HCT-116 [9] and in the data set on HCT-116 [10] was Active. In addition, the outcome with HCT-116 [11], in the data set with HCT-116 [13], with HCT-116 [14], with HCT-116 [15], in the data set on HCT-116 [16] and in the data set with HCT-116 [17] was Active. The result in the data set on HCT-116 [20] was Active. Further, the result in the data set with HCT-116 [12] and in the data set on HCT-116 [19] was inactive. In the data set with HCT-116 [18], the Activity result is “Tde”.
Take `O=C(c1cc(Br)ccc1O)c1[nH]c(Br)c(Cl)c1Br`: the IC50 in the data set with HCT-116 [1] came to 0.49 µM; in the data set with MCF7 [2] it was 0.73 µM. For the same compound, in [3], the IC50 at 48 h is 86.6 µM. Besides, the selectivity ratio in data set [4] is around 100. Moreover, the outcome in the data set on MCF7 [5], in the data set with HCT-116 [6], in the data set on MCF7 [7], in the data set with MCF7 [8], with HCT-116 [9] and in the data set with HCT-116 [10] was Active. The outcome in the data set with HCT-116 [11], in the data set with HCT-116 [15], in the data set on HCT-116 [16], with HCT-116 [17] and in the data set on HCT-116 [20] was Active. The outcome with HCT-116 [12] and with HCT-116 [19] was inactive. The Activity entry in the data set on HCT-116 [18] is “Tde”.
`O=C(c1cc(Br)ccc1O)c1[nH]c(Cl)c(Cl)c1Br`: the IC50 amounted to 0.88 µM with HCT-116 [1] and 1.21 µM with MCF7 [2]. In addition, the concentration for half-maximal inhibition (IC50) at 48 h in data set [3] is 175 µM. For the same compound, the selectivity ratio in [4] is around 100. The outcome in the data set with MCF7 [5], in the data set on HCT-116 [6], in the data set with MCF7 [7], with MCF7 [8], in the data set on HCT-116 [9] and with HCT-116 [10] was Active. Also, the result with HCT-116 [11], in the data set on HCT-116 [13], with HCT-116 [14], in the data set with HCT-116 [15], with HCT-116 [16] and with HCT-116 [17] was Active. The outcome in the data set on HCT-116 [20] was Active. For the same compound, the outcome in the data set on HCT-116 [12] and in the data set on HCT-116 [19] was inactive. Besides, the Activity entry in the data set on HCT-116 [18] is “Tde”.
For the compound `O=C(c1cc(Br)cc(Br)c1O)c1[nH]c(Br)c(Br)c1Br`, the IC50 worked out at 1.3 µM in the data set on HCT-116 [1] and 1.2 µM in the data set on MCF7 [2]. Further, the IC50 at 48 h in data set [3] came to 57.7 µM. Besides, the result in the data set with MCF7 [5], in the data set on HCT-116 [6], with MCF7 [7], with MCF7 [8], in the data set with HCT-116 [9] and in the data set with HCT-116 [10] was Active. The outcome with HCT-116 [11], in the data set with HCT-116 [21], in the data set on HCT-116 [22], in the data set with HCT-116 [17] and in the data set on HCT-116 [20] was Active. For the same compound, the outcome in the data set on HCT-116 [12] and in the data set with HCT-116 [19] was inactive. Besides, the Activity entry in the data set on HCT-116 [18] was “Tde”.
For `O=C(c1cc(Br)ccc1O)c1[nH]c(Br)c(Br)c1Br`, the IC50 was 0.35 µM in the data set on HCT-116 [1] and 0.61 µM with MCF7 [2]. Also, the IC50 at 48 h in [3] is 62.8 µM. Moreover, in data set [4], the selectivity ratio is around 100. Further, the result with MCF7 [5], in the data set with HCT-116 [6], in the data set with MCF7 [7], with MCF7 [8], with HCT-116 [9] and in the data set on HCT-116 [10] was Active. For the same compound, the result with HCT-116 [11], in the data set with HCT-116 [15], in the data set with HCT-116 [16], with HCT-116 [17] and in the data set on HCT-116 [20] was Active. In addition, the result in the data set on HCT-116 [12] and with HCT-116 [19] was inactive. In addition, the Activity entry with HCT-116 [18] was “Tde”.

What is called IC50 is the concentration that inhibits the measured activity by half.
